Key:
[1] = molecular target: T1, Sterol O-acyltransferase 1 (Rattus norvegicus) (UniProt O70536); assay: Tested in vitro for acyl coenzyme A:cholesterol acyltransferase (ACAT) activity in rat liver microsome at a concentration of 1 micro g/mL; assay type: microsomes
T1 sequence (whole entry): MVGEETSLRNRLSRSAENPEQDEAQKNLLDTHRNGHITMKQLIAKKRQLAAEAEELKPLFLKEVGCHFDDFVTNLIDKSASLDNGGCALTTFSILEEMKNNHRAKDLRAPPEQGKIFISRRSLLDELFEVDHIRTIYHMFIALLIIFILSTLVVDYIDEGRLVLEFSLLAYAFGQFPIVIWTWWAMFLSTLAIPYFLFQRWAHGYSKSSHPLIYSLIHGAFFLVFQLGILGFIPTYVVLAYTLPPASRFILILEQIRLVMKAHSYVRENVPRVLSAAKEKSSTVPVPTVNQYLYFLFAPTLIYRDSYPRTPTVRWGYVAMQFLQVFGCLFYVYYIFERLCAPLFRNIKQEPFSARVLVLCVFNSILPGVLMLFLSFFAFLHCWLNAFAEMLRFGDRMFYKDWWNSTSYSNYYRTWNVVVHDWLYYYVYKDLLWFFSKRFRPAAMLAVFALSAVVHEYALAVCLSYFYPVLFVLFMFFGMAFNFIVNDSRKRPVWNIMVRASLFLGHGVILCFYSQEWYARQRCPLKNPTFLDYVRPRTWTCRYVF
How it was run: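 Enzyme source was hepatic microsomes from cholesterol-fed rats, 60 μg microsomal protein per reaction, with 90 μM radiolabeled oleoyl-CoA. Cholesterol ester formed was separated by TLC and quantified by scintillation counting. Compounds were tested at a single fixed concentration of 1 or 10 μg/mL, and results were given as percent inhibition of enzyme activity.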

[2] = molecular target: T2, Sterol O-acyltransferase 1 (Rattus norvegicus, UniProt O70536); assay: Inhibition of acyl coenzyme A:cholesterol acyltransferase (ACAT) activity in rat liver microsome; assay type: microsomes
T2 sequence (O70536 whole entry): T1 sequence (whole entry)
How it was run: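 The assay used rat hepatic microsomes from cholesterol-fed animals (60 μg protein) and 90 μM radiolabeled oleoyl-CoA. Cholesterol ester product was resolved by TLC and counted by scintillation. IC50 was the concentration inhibiting 50% of enzyme activity.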

[3] = tested on: Rattus norvegicus; assay: Tested in vivo for anti-hypercholesterolaemic activity in male Sprague-Dawley rat.; assay type: functional
How it was run: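 Compound was given at 0.03% w/w in the diet (about 30 mg/kg/day). Basal-diet rats (n = 4) gave a baseline that was subtracted. Plasma cholesterol was measured enzymatically, and the result was expressed as percent change versus undosed controls.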

[4] = molecular target: T1, Sterol O-acyltransferase 1 (Rattus norvegicus); assay: Tested in vitro for Acyl coenzyme A:cholesterol acyltransferase (ACAT) activity in rat liver microsome at a concentration of 1 micro g/mL

SMILES | inhibition [1] [%] | IC50 [2] [nM] | inhibition [4] [%] | Change [3] [%]
c1ccc(-c2nc(SCC3CCCCO3)[nH]c2-c2ccccc2)cc1 (stereo unspecified) | 92 | 210 | – | -38
c1ccc(-c2nc(SCC3OCCO3)[nH]c2-c2ccccc2)cc1 | 98 | 530 | – | -29
CO[C@]1(C)C[C@H](O)C[C@@H](CSc2nc(-c3ccccc3)c(-c3ccccc3)[nH]2)O1 | – | – | 85 | –

Continued, in another order:

inhibition [1] [%] | IC50 [2] [nM] | inhibition [4] [%] | SMILES | Change [3] [%]
94 | 64 | – | Cc1cccc(-c2nc(SC[C@H]3C[C@@](C)(O)CC(=O)O3)[nH]c2-c2cccc(C)c2)c1.Cc1cccc(-c2nc(SC[C@H]3C[C@](C)(O)CC(=O)O3)[nH]c2-c2cccc(C)c2)c1 | -64
94 | 100 | – | CC1(C)CC(=O)OC(CSc2nc(-c3ccccc3)c(-c3ccccc3)[nH]2)C1 (stereo unspecified) | -17
95 | 69 | – | CCOC(CCSc1nc(-c2ccccc2)c(-c2ccccc2)[nH]1)OCC | 4

From ChEMBL document CHEMBL1125365, “Acyl-CoA:cholesterol O-acyl transferase (ACAT) inhibitors. 1. 2-(Alkylthio)-4,5-diphenyl-1H-imidazoles as potent inhibitors of ACAT” (J Med Chem, 1992)
